The values that follow come from ChEMBL document CHEMBL4513216, “Probing the Open Global Health Chemical Diversity Library for Multistage-Active Starting Points for Next-Generation Antimalarials” (ACS Infect Dis, 2020).

A short description of the data set: Toxicity liver stage against HepG2, at 10uM. The data set is classed as cell-based. Also on record: test concentration 10 uM, cell line HepG2-A16-CD81EGFP. The conditions noted are these: human, HepG2-A16-CD81EGFP cells; read-out: INHIBITION
A digest of the protocol: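 Uninfected HepG2-A16-CD81EGFP cells, 3 × 10^3 per well, 1536-well, plated on prespotted compound at 10 μM final, parasite-free screening media added to match infected plates; puromycin 10 μM positive, DMSO 0.5% negative; run in parallel with 48 h PbLuc assay at 37 °C, 5% CO2; viability by CellTiter-Glo luminescence, normalized to controls.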

Take `O=C(c1nn[nH]c1Nc1ccc(Cl)cc1)N1CCSCC1`: the cytotoxicity at 10 µM was found to be 4.67%.
Then `Fc1cnc(NCC2Cn3nnc(-c4ccccc4)c3CO2)nc1` (stereo not given), with -64.7%.
Consider `Cc1sc2ncc(-c3ccnc(NC4CCN(C)CC4)n3)c(=O)n2c1C`, for which the cytotoxicity at 10 µM is -7.75%.
On to `CS(=O)(=O)NC1CCN(Cc2coc(-c3ccc(Cl)cc3)n2)CC1`, for which the cytotoxicity at 10 µM was -41.9%.
As for `CN(C)C(=O)N1CCN(Cc2ccc3occc3c2)[C@H]2CS(=O)(=O)C[C@H]21`, the cytotoxicity at 10 µM was -4.37%.
On to `Cc1ccc(C(=O)N2CCC3(CC2)COCCN(S(C)(=O)=O)C3)cc1C`, for which the cytotoxicity at 10 µM amounted to 3.27%.
Then `O=C(C1CCCC1)N1CCC(C2CCN(Cc3ccc(Cl)cc3)C2)CC1` (stereo not given), with -2.45%; and `CN(C)c1cc(C(=O)N2CCCC(n3cccn3)C2)ccn1` (stereo not given), with -0.781%.
For `COCCc1noc(CN2CCN(c3ccc(OC)cc3)C(=O)C2C)n1` (stereo not given), the cytotoxicity at 10 µM stood at 0.296%.
Then `COC(=O)Cn1c(=O)cc(C(F)F)c2c(C)nn(CC(F)F)c21`, with 6.2%; and `CC(C)N1CCC(Cc2cncc(-c3cccc(C(=O)O)c3)n2)CC1`, with -20.8%.
Then `Cn1cc(C(=O)N2CCCCC2CCc2ccc(O)cc2)cn1` (stereo not given), with -2.3%; and `O=C(c1cc(-c2cn[nH]c2)nc2ccc(F)cc12)N1CCSCC1`, with -0.0178%.
Under `CCCc1noc(CCC(=O)Nc2cc(C(F)(F)F)c[nH]c2=O)n1` stands -7.21%.
`Cc1ccc(CN2CCc3ncnc(OC(C)C)c3CC2)s1`: the cytotoxicity at 10 µM was found to be 22.8%.
With `Cc1cccc(C)c1-n1nnnc1C1(NCc2ccco2)CCCC1`, the cytotoxicity at 10 µM is 12.9%.
Then `CN(Cc1n[nH]c(=O)n1Cc1ccco1)S(C)(=O)=O`, with -1.25%; and `Cc1noc(-c2cnc(NC(C)C)nc2-c2ccco2)c1C`, with -0.275%; and `O=C(NCC1(c2ccc(F)cc2)CC1)N1CCC2(CCOC2)C1` (stereo not given), with -6.72%.
In the case of `O=C(CN1C(=O)CCC1=O)N1CCOC2(CCOCC2)C1`, the cytotoxicity at 10 µM is 4.1%.
Then `Cn1cnc2cc(CCC(=O)Nc3n[nH]c(C4CCCO4)n3)ccc21` (stereo not given), with -0.863%; and `Cc1occc1C(=O)N1CCC2(CCN(C(=O)c3cccnc3)C2)CC1`, with -88.1%; and `O=S(=O)(NC[C@H]1C[C@@H]2CCN1C[C@@H]2CN1CCCCC1)c1ccccc1`, with -4.32%.
On to `Cc1n[nH]c(C)c1C1CCCN1C(=O)c1coc(Br)c1` (stereo not given), for which the cytotoxicity at 10 µM is 4.23%.
Then `CN(CC(=O)N1CCCC1)C(=O)c1cccn1CCc1ccccc1`, with 6.99%.
With `O=C(CC1CCCCC1)N1CCN(C(=O)NCc2ccccn2)CC1`, the cytotoxicity at 10 µM was -4.02%.
Then `O=C(CCNC(=O)c1ccccc1F)NCCNc1cccnc1`, with -7.55%.
Then `Cc1ccc(CN2CCC3(CC2)CC(c2cccnc2)C(=O)N3C)o1` (stereo not given), with -2.71%; and `O=C(Cn1nc2c(cc1=O)CSCC2)N[C@@H](Cc1ccccc1)C(=O)O`, with -3.14%.
Then `O=C(CN1CCC(c2nnc(C(F)(F)F)o2)CC1)NCc1ccccc1`, with 2.51%; and `O=C(COc1coc(CN2CCCCC2)cc1=O)Nc1cccc(Cl)c1`, with -1.89%; and `Cc1ccc(CN2CCC[C@]3(C(=O)O)CN(c4ncccn4)C[C@@H]3C2)o1`, with -11.3%.
As for `O=C(CN1CCC(c2nnc(C(F)(F)F)o2)CC1)Nc1cccnc1`, the cytotoxicity at 10 µM is -2.46%.
Then `Cc1nc(N2CCN(C(=O)c3ccncc3)CC2)c2c(n1)c(C)nn2C`, with 10.3%; and `COc1nc2c(cc1C(=O)NC(C)Cc1cc(C)n[nH]1)CCC2` (stereo not given), with -137%; and `O=c1[nH][nH]c2cn(-c3ccc(F)cc3)c(=O)n12`, with -1.45%.
Under `COc1ccccc1CN1CCC(Cc2cnc(CN(C)C)cn2)CC1` stands -6.45%; under `O=C(CN1CCCC1Cn1cncn1)Nc1nccs1` (stereo not given), 4.1%.
Then `CC(C)CCN1CCN(CC(=O)Nc2ccc3nsnc3c2)CC1`, with -0.216%; and `COc1ccc(CNC(C)Cn2cccn2)cc1F` (stereo not given), with -0.544%.
Take `Cc1cnn(CC2CN(CC(=O)Nc3cc(C)on3)CCO2)c1` (stereo not given): the cytotoxicity at 10 µM is -7.3%.
Then `CC(C)(C)n1cc(CNC2CCN(C(=O)c3ccco3)CC2)cn1`, with -8.08%; and `O=C(c1ccc2c(c1)[nH]c(=O)n2C1CCCC1)N1CCCSCC1`, with -41.2%.
Under `CCNc1c(NC(=O)C2CC2)c(=O)oc2ccccc12` stands -5.99%; under `O=C(NC1CC1)C1CN(C(=O)c2cnccn2)C1`, -10.2%.
As to `Cc1cccc(C)c1OCC(=O)Nc1cccn(C)c1=O`, the cytotoxicity at 10 µM was found to be 4.08%.
`COCCn1ccc2c(C(=O)Nc3nc4c(s3)CCC4)cccc21`: the cytotoxicity at 10 µM worked out at 1.82%.
Consider `O=C(Cc1cc2c(cc1Br)OCCO2)NC1CCS(=O)(=O)C1` (stereo not given), for which the cytotoxicity at 10 µM was found to be 10.1%.
Then `Cc1cc(N)n(-c2ccc3nnc(C)n3n2)n1`, with 5.89%; and `CN(C)CC1CSCCCN1S(=O)(=O)Cc1cccc(F)c1` (stereo not given), with -3.63%; and `Cc1nsc(N2CCN(C(=O)Nc3ccc4[nH]ccc4c3)CC2)n1`, with 4.52%.
Then `CCN(C(=O)CN1CCCC1c1ccc(OC)cc1)c1ccccc1` (stereo not given), with -2.25%; and `Cc1nc(C)n(C2CCCN(C(=O)c3cccc4[nH]ncc34)C2)n1` (stereo not given), with -4.72%; and `c1ccc(CN2CCc3ncnc(N4CCCC4)c3CC2)nc1`, with -8.35%.
As to `Cc1nc(CO[C@H]2CN(C(=O)c3cccnc3)[C@@H]3COC[C@H]23)cs1`, the cytotoxicity at 10 µM was -110%.
In the case of `O=C(O)c1ccn(COc2c(Cl)cccc2Cl)n1`, the cytotoxicity at 10 µM was 8.71%.
Take `COc1cc(C2Nc3cc(Cl)ccc3C3=NCCN32)ccc1O` (stereo not given): the cytotoxicity at 10 µM is -29.3%.
`N#Cc1cc(Br)ccc1NC1CCN(CC(N)=O)CC1`: the cytotoxicity at 10 µM stood at 5.23%.
Under `CCc1cc(CN(C)C(=O)C2CC(=O)N(c3cccc(O)c3)C2)on1` (stereo not given) stands -1.72%.
Then `CNc1cc(C)nc(N2C[C@H](NC(=O)C3CCOCC3)[C@@H](C3CC3)C2)n1`, with 4.41%.
For the compound `CC(C)CC(=O)NCCn1nc(C2CCNC2)c2cccnc21` (stereo not given), the cytotoxicity at 10 µM is -25%.
Under `Cc1ccc(CNC2(Cc3cc(CC(C)C)on3)COC2)o1` stands -2.07%; under `CC(C)c1noc(CCC(=O)NCC2CC2)n1`, -28.7%.
With `Cc1c[nH]c(C2CN(Cc3ccccc3C(=O)O)CCO2)n1` (stereo not given), the cytotoxicity at 10 µM was -0.822%.
Then `CCc1cc(C(F)(F)F)n2nc(C3CCCN3C3CCSCC3)cc2n1` (stereo not given), with 3.81%; and `CN1C(=O)C2(CCN(S(=O)(=O)C3CC3)CC2)c2ccccc21`, with -5.27%; and `OCCN1CCCC(c2cccc(-c3ccccc3F)n2)C1` (stereo not given), with 5.68%.
Then `N#Cc1ccc(CN2CCN(C(=O)CCn3cncn3)CC2)cc1`, with -7.06%; and `CCc1c(C(=O)N2CC[C@H](N3CCOCC3)[C@H](CCCO)C2)csc1C`, with -141%; and `Cc1cc(CN2C[C@@H]3COC[C@]3(CN(C)C)C2)no1`, with 4.81%.
Regarding `CCCn1ncc(C(=O)NC2CCN(CC3CCCO3)CC2)c1C` (stereo not given), the cytotoxicity at 10 µM was -2.43%.
Under `O=C(NC1CCS(=O)(=O)C1)c1sccc1OC(F)F` (stereo not given) stands -0.699%; under `NC(=O)CN(C(=O)c1c[nH]c2ncccc12)C1CCCC1`, 0.441%; under `CC(NC(=O)NC1CCN(Cc2ccccn2)CC1)c1ccco1` (stereo not given), 13.9%.
Take `O=C1C[C@@H]2CCN(Cc3ccccc3)C[C@@H]2CCN1c1ccccc1`: the cytotoxicity at 10 µM came to 3.16%.
On to `Cc1[nH]nc2ncc(C(=O)N3CCN(CC(C)C)CC3)cc12`, for which the cytotoxicity at 10 µM is -3.88%.
Under `c1ccc(OC[C@]23COC[C@H]2CN(c2ncccn2)C3)nc1` stands -14.1%; under `Cc1n[nH]c(C)c1-c1c(C#N)c(N)nc2c1CCc1[nH]ccc1-2`, 2.83%.
As to `Cc1ccccc1C(=O)Nc1ccc(OC2CCN(C)CC2)cc1`, the cytotoxicity at 10 µM was -1.57%.
For `CC(C)NC(=O)[C@@H]1C[C@@H](N)CN1C(=O)c1cc2c([nH]c1=O)CCCC2`, the cytotoxicity at 10 µM was -0.869%.
Then `CCCC(C)(C)NC(=O)CCN1CCOC1=O`, with -8.94%; and `CCCn1c(C)c(CC(=O)N[C@H](C)C(=O)OC)c2c1CC(C)(C)CC2=O`, with -2.06%.
For `O=C1COC2(CCN(C(=O)c3ccoc3)CC2)CN1Cc1cccnc1`, the cytotoxicity at 10 µM turned out to be 5.29%.
`Cc1ccc(OCC(C)NS(=O)(=O)Cc2ccon2)cc1` (stereo not given): the cytotoxicity at 10 µM is -4.84%.
In the case of `Cc1ncnc2c1CCN(C(=O)c1ccncc1F)CC2`, the cytotoxicity at 10 µM is -71.1%.
As for `CCOc1ncnc2c1CCN(C(=O)CN(C)C)CC2`, the cytotoxicity at 10 µM is -5.12%.
With `COCC1CN(c2ncccn2)Cc2cnn(CC3CC3)c21` (stereo not given), the cytotoxicity at 10 µM is 6.68%.
Under `CCS(=O)(=O)N1CCC2(CCCC(=O)N2C)CC1` stands 0.817%; under `Cc1nc2cc(=O)[nH]n2c(C)c1CC(=O)Nc1cn[nH]c1`, 6.13%.
Under `O=C([C@H]1C[C@H]2OCC[C@H]2N(C(=O)C2CCOCC2)C1)N1CCCCO1` stands -8.28%.
For the compound `CN(Cc1cc(C2CC2)on1)C(=O)CN1CC(c2ccccc2)CC1=O` (stereo not given), the cytotoxicity at 10 µM is -6.72%.
Under `CCn1c(CNC(=O)c2ccc(N(C)C)nc2)nc2ccccc21` stands 4.5%.
Under `CCc1cnc(CN2CCCC2c2noc(C3CC3)n2)o1` (stereo not given) stands -4.84%; under `O=c1cc(Cn2ccnc2)nc2n1CCCN(CC1CCOCC1)C2`, 12.7%; under `COc1ccc2[nH]nc(CN3CCC(C(=O)N4CCCCC4)CC3)c2c1`, -2.03%.
